Test results taken from ChEMBL document CHEMBL1157573, “BRAF inhibitors based on an imidazo[4,5]pyridin-2-one scaffold and a meta substituted middle ring” (J Med Chem, 2010).
pIC50: −log10 of the molar value.

Assays:
[1] = target: T1, Serine/threonine-protein kinase B-raf (Homo sapiens, UniProt P15056, V600E); test: Inhibition of human BRAF V600E mutant expressed in Sf9 cells
[2] = target: T1, Serine/threonine-protein kinase B-raf; test: Inhibition of BRAF V600E mutant-mediated ERK phosphorylation in human WM266.4 cells; type: cell-based
[3] = Antiproliferative activity against human WM266.4 cells after 6 days by SRB assay; type: functional; conditions: WM 266-4, 144 h
Procedure, shortened: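 SRB cell proliferation assay on WM266.4 melanoma cells, which carry mutant BRAF. Growth inhibition is reported as GI50.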

T1 sequence (P15056 2-766 V600E limits assumed): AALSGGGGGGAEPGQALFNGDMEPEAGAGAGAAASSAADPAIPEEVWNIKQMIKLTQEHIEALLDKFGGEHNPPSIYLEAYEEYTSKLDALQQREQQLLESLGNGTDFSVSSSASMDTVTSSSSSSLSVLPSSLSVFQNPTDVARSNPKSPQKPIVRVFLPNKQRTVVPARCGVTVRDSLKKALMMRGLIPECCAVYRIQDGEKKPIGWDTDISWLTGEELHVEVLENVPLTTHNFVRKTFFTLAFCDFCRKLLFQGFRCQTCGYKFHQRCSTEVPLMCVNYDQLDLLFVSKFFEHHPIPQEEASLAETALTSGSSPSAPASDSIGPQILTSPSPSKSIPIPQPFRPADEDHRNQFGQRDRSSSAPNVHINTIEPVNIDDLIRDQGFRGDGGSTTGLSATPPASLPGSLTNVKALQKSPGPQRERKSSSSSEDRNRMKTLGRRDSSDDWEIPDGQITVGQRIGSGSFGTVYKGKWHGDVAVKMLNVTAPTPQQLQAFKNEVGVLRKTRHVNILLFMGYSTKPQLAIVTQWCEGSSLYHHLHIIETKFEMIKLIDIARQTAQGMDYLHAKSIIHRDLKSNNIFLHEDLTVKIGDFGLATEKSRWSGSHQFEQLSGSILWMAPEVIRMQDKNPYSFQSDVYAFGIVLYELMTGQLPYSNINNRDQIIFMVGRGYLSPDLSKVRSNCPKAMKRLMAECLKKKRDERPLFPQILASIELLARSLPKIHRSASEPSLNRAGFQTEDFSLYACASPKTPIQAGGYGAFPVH

With `COc1ccc(NC(=O)c2cccc(OC(F)(F)F)c2)cc1Oc1ccnc2[nH]c(=O)[nH]c12` as the compound, how does the pIC50 [1] read?
Its pIC50 is 6.47.

What about the pIC50 [2] of the same compound?
Its pIC50 is under 4.00.

Which results are given for `COc1cc(NC(=O)c2cccc(OC(F)(F)F)c2)cc(Oc2ccnc3[nH]c(=O)[nH]c23)c1`?
pIC50 [1]: 7.19; pIC50 [2]: 4.78

With `O=C(Nc1ccc(Oc2ccnc3[nH]c(=O)[nH]c23)cc1)Nc1ccc(Cl)c(C(F)(F)F)c1` as the compound, how does the pIC50 [1] read?
The pIC50 was 7.64.

With `O=C(Nc1ccc(Oc2ccnc3[nH]c(=O)[nH]c23)cc1)c1cc(F)cc(N2CCOCC2)c1` as the compound, how does the pIC50 [1] read?
Its pIC50 is under 4.00.

With `O=C(Nc1ccc(Oc2ccnc3[nH]c(=O)[nH]c23)cc1)c1ccc(Br)cc1` as the compound, how does the pIC50 [1] read?
Its pIC50 is 4.85.

With `Cc1ccc(NC(=O)c2cccc(OC(F)(F)F)c2)cc1Oc1ccnc2[nH]c(=O)[nH]c12` as the compound, how does the pIC50 [1] read?
Its pIC50 is under 5.00.

What about the pIC50 [2] of the same compound?
Its pIC50 is under 4.00.

And the GI50 [3]?
Its GI50 is 38 µM.

With `O=C(Nc1cccc(Oc2ccnc3[nH]c(=O)[nH]c23)c1)c1ccc(C(F)(F)F)cc1` as the compound, how does the pIC50 [1] read?
Its pIC50 is 6.14.

And the pIC50 [2]?
The pIC50 was under 4.00.

What does the source list for `O=C(Nc1cccc(Oc2ccnc3[nH]c(=O)[nH]c23)c1)c1cnn(-c2ccccc2)c1C(F)(F)F`?
pIC50 [1]: < 4.00; pIC50 [2]: 4.42; GI50 [3]: 3.3 µM

Which results are given for `CC(C)(C)c1cc(NC(=O)Nc2cccc(Oc3ccnc4[nH]c(=O)[nH]c34)c2)n(-c2ccc(F)cc2)n1`?
pIC50 [1]: 6.91; pIC50 [2]: 5.71

With `O=C(Nc1cccc(Oc2ccnc3[nH]c(=O)[nH]c23)c1)c1cccc2c1OCCCO2` as the compound, how does the pIC50 [1] read?
The pIC50 was under 4.00.

What about the pIC50 [2] of the same compound?
Its pIC50 is under 4.00.

What about the GI50 [3] of the same compound?
Its GI50 is 48 µM.

With `Cc1ccc(-n2nc(C(C)(C)C)cc2NC(=O)c2cccc(Oc3ccnc4[nH]c(=O)[nH]c34)c2)cc1` as the compound, how does the pIC50 [1] read?
Its pIC50 is 6.23.

And the pIC50 [2]?
Its pIC50 is 5.69.

With `O=C(Nc1cccc(Oc2ccnc3[nH]c(=O)[nH]c23)c1)c1cccc2c1OCCO2` as the compound, how does the pIC50 [1] read?
The pIC50 was under 4.00.

And the pIC50 [2]?
Its pIC50 is under 4.00.

What about the GI50 [3] of the same compound?
The GI50 was 40 µM.

With `O=c1[nH]c2nccc(Oc3ccc(NS(=O)(=O)c4cccc(C(F)(F)F)c4)cc3)c2[nH]1` as the compound, how does the pIC50 [1] read?
Its pIC50 is under 4.00.

With `Cc1cc(C(=O)Nc2cccc(Oc3ccnc4[nH]c(=O)[nH]c34)c2)n(C)n1` as the compound, how does the pIC50 [1] read?
The pIC50 was under 4.00.

What about the pIC50 [2] of the same compound?
Its pIC50 is 4.10.

With `O=C(Cc1ccccc1)Nc1cccc(Oc2ccnc3[nH]c(=O)[nH]c23)c1` as the compound, how does the pIC50 [1] read?
The pIC50 was 4.06.

And the pIC50 [2]?
Its pIC50 is under 4.00.

With `CN(C)c1cccc(C(=O)Nc2cccc(Oc3ccnc4[nH]c(=O)[nH]c34)c2)c1` as the compound, how does the pIC50 [1] read?
The pIC50 was under 4.00.

What about the pIC50 [2] of the same compound?
Its pIC50 is 4.38.

With `O=C(Nc1cccc(Oc2ccnc3[nH]c(=O)[nH]c23)c1)c1ccnn1-c1ccccc1` as the compound, how does the pIC50 [1] read?
Its pIC50 is under 4.00.

What about the pIC50 [2] of the same compound?
Its pIC50 is 4.04.

What about the GI50 [3] of the same compound?
The GI50 was 15.6 µM.

Which results are given for `Cc1c(NC(=O)c2cccc(OC(F)(F)F)c2)cccc1Oc1ccnc2[nH]c(=O)[nH]c12`?
pIC50 [1]: < 5.00; pIC50 [2]: < 4.00

With `O=c1[nH]c2nccc(Oc3ccc(NS(=O)(=O)c4ccc(Cl)c(C(F)(F)F)c4)cc3)c2[nH]1` as the compound, how does the pIC50 [1] read?
Its pIC50 is under 4.00.

With `CCC(C)(C)c1cccc(C(=O)Nc2cccc(Oc3ccnc4[nH]c(=O)[nH]c34)c2)c1` as the compound, how does the pIC50 [1] read?
Its pIC50 is 7.40.

And the pIC50 [2]?
Its pIC50 is 5.51.

With `O=C(Nc1cccc(Oc2ccnc3[nH]c(=O)[nH]c23)c1)c1cccc(-n2ccnc2)c1` as the compound, how does the pIC50 [1] read?
The pIC50 was under 5.00.

And the pIC50 [2]?
The pIC50 was under 4.00.

And the GI50 [3]?
Its GI50 is 6.2 µM.

With `O=c1[nH]c2nccc(Oc3ccc(NS(=O)(=O)c4ccccc4)cc3)c2[nH]1` as the compound, how does the pIC50 [1] read?
Its pIC50 is 6.07.

Which results are given for `Cc1ccc(Oc2ccnc3[nH]c(=O)[nH]c23)cc1NC(=O)c1cccc(OC(F)(F)F)c1`?
pIC50 [1]: < 5.00; pIC50 [2]: < 4.00

With `O=C(Nc1ccc(Oc2ccnc3[nH]c(=O)[nH]c23)cc1)c1ccc(Cl)c(C(F)(F)F)c1` as the compound, how does the pIC50 [1] read?
The pIC50 was 4.80.

With `CC(C)(C)c1cc(C(=O)Nc2cccc(Oc3ccnc4[nH]c(=O)[nH]c34)c2)n(Cc2ccccc2)n1` as the compound, how does the pIC50 [1] read?
The pIC50 was under 4.00.

What about the pIC50 [2] of the same compound?
Its pIC50 is under 4.00.

With `O=c1[nH]c2nccc(Oc3cccc(NCc4cccc(OC(F)(F)F)c4)c3)c2[nH]1` as the compound, how does the pIC50 [1] read?
The pIC50 was under 5.00.

And the pIC50 [2]?
Its pIC50 is under 4.00.

And the GI50 [3]?
Its GI50 is 0.74 µM.

With `O=C(Cc1cccc(OC(F)(F)F)c1)Nc1cccc(Oc2ccnc3[nH]c(=O)[nH]c23)c1` as the compound, how does the pIC50 [1] read?
Its pIC50 is under 5.00.

What about the pIC50 [2] of the same compound?
The pIC50 was 4.89.

What about the GI50 [3] of the same compound?
Its GI50 is 29.4 µM.

With `O=C(Cc1cccc(C(F)(F)F)c1)Nc1cccc(Oc2ccnc3[nH]c(=O)[nH]c23)c1` as the compound, how does the pIC50 [1] read?
The pIC50 was under 5.00.

And the pIC50 [2]?
Its pIC50 is 4.75.

And the GI50 [3]?
Its GI50 is 25.7 µM.

With `O=C(Nc1cccc(Oc2ccnc3[nH]c(=O)[nH]c23)c1)c1ccc2nsnc2c1` as the compound, how does the pIC50 [1] read?
The pIC50 was under 4.00.

And the pIC50 [2]?
Its pIC50 is under 4.00.

And the GI50 [3]?
The GI50 was 8.3 µM.
